Experiments:
[1] = test system: Rhodococcus corynebacterioides; assay: Antimicrobial activity against Corynebacterium rubrum NCIM 2252 at 5 ug/disk after 24 hrs by disk diffusion method; format: functional; settings: Rhodococcoides corynebacterioides, NCIM 2252, 24 h; read-out: DIZ
In short: (§1)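 Disc diffusion on Mueller–Hinton agar. 100 µl of bacterial suspension at 10⁸ CFU/ml is spread on the plate. Discs carry test compounds at two loadings, dissolved in DMSO; DMSO alone serves as negative control. Ofloxacin disc is the positive reference. Plates are incubated at 37 °C for 24 h, and the inhibition zone diameter is measured.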

[2] = test system: Staphylococcus; assay: Antimicrobial activity against Staphylococcus albus NCIM 2178 at 5 ug/disk after 24 hrs by disk diffusion method; format: functional; settings: NCIM 2178, 24 h, read-out: DIZ
In short: (§2)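 Reference disc of ofloxacin at 5 µg/disc, used to check the sensitivity of each bacterial strain. 100 µl of inoculum at 10⁸ CFU/ml was spread on Mueller–Hinton agar and incubated at 37 °C for 24 h. The read-out was inhibition zone diameter.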

[3] = test system: Salmonella typhimurium; assay: Antimicrobial activity against Salmonella Typhimurium NCIM 2501 at 5 ug/disk after 24 hrs by disk diffusion method; format: functional, Salmonella enterica subsp. enterica serovar Typhimurium; settings: Salmonella enterica, NCIM 2501, 24 h; read-out: DIZ; in short: as §2
[4] = test system: Klebsiella aerogenes; assay: Antimicrobial activity against Klebsiella aerogenes NCIM 2239 at 5 ug/disk after 24 hrs by disk diffusion method; format: functional; settings: NCIM 2239, 24 h, read-out: DIZ; in short: as §1
[5] = test system: Bacillus subtilis; assay: Antimicrobial activity against Bacillus subtilis NCIM 2063 at 5 ug/disk after 24 hrs by disk diffusion method; format: functional; settings: NCIM 2063, 24 h, read-out: DIZ; in short: as §1
[6] = test system: Escherichia coli; assay: Antimicrobial activity against Escherichia coli NCIM 2065 at 5 ug/disk after 24 hrs by disk diffusion method; format: functional; settings: NCIM 2065, 24 h, read-out: DIZ; in short: as §1
[7] = test system: Pseudomonas aeruginosa; assay: Antimicrobial activity against Pseudomonas aeruginosa NCIM 2200 at 5 ug/disk after 24 hrs by disk diffusion method; format: functional; settings: NCIM 2200, 24 h, read-out: DIZ; in short: as §2
[8] = test system: Proteus vulgaris; assay: Antimicrobial activity against Proteus vulgaris NCIM 2027 at 5 ug/disk after 24 hrs by disk diffusion method; format: functional; settings: NCIM 2027, 24 h, read-out: DIZ; in short: as §1
[9] = test system: Aliivibrio fischeri; assay: Antimicrobial activity against Vibrio fischeri NCIM 2154 at 5 ug/disk after 24 hrs by disk diffusion method; format: functional; settings: NCIM 2154, 24 h, read-out: DIZ; in short: as §2
[10] = test system: Bacillus cereus; assay: Antimicrobial activity against Bacillus cereus NCIM 2155 at 5 ug/disk after 24 hrs by disk diffusion method; format: functional; settings: NCIM 2155, 24 h, read-out: DIZ; in short: as §1

CC1COc2c(N3CCN(C)CC3)c(F)cc3c(=O)c(C(=O)O)cn1c23 (stereo not given) [OFLOXACIN]
zone of inhibition at 5 µg/disc [1]: 25 mm
zone of inhibition at 5 µg/disc [2]: 21 mm
zone of inhibition at 5 µg/disc [3]: 21 mm
zone of inhibition at 5 µg/disc [4]: 24 mm
zone of inhibition at 5 µg/disc [5]: 24 mm
zone of inhibition at 5 µg/disc [6]: 23 mm
zone of inhibition at 5 µg/disc [7]: 22 mm
zone of inhibition at 5 µg/disc [8]: 19 mm
zone of inhibition at 5 µg/disc [9]: 27 mm
zone of inhibition at 5 µg/disc [10]: 19 mm
